One compound from ChEMBL document CHEMBL4831478, “Bispecific Estrogen Receptor α Degraders Incorporating Novel Binders Identified Using DNA-Encoded Chemical Library Screening” (J Med Chem, 2021) can be followed below.

Active and inactive are the calls of the source. The calls are words filed in the database; no cut-off is given here.

The subject of data set [1] is MCF7. Description: Antitumor activity against human MCF7 cells xenografted in CD1 mouse assessed as tumor growth inhibition at 10 mg/kg, sc administered once daily for 28 days by caliper method. Particulars: 672 h, time 28 day, read-out: TGI. It counts as functional. Put shortly:
(§1)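 Mice implanted with 17β-estradiol pellets (0.18 mg) 2 days before sc right-flank inoculation of 10×10^6 MCF-7 cells in PBS/Matrigel (50:50). Randomized at mean tumor 165 mm³, 8 per group. Dosed 10 mg/kg sc qd; fulvestrant reference 3 mg/mouse sc weekly. Caliper measurements twice weekly, V = 0.5a×b². TGI from medians. Body weight recorded before each dosing.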
On the technique in general: In xenograft studies the graft and the host belong to different species.

Data set [2] in a line: Volume of distribution at steady state in CD1 mouse at 0.3 mg/kg, iv administered as cassette dosing […]. In kind it is ADME, organism-based. Particulars: in vivo, read-out: Vdss.
Data set [3] in a line: Clearance in CD1 mouse at 0.3 mg/kg, iv administered as cassette dosing […]. In kind it is ADME, organism-based. Particulars: in vivo.
The species named for a further data set is Homo sapiens. Description: Selectivity index, ratio of DC50 for induction of ERalpha degradation in human MCF7 cells in presence of VHL298 to DC50 for induction of ERalpha degradation in human MCF7 cells. In kind it is cell-based. In short, it runs like this:
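MCF7 cells were treated with a PROTAC dose series, alone or co-treated with the VHL ligand VHL298 (5 μM), for 48 h in total before collection. ERα degradation DC50 was determined under both conditions and the two values compared as a ratio.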

The target in data set [4] is T1, Estrogen receptor (Homo sapiens) (UniProt P03372).
T1 sequence (whole entry): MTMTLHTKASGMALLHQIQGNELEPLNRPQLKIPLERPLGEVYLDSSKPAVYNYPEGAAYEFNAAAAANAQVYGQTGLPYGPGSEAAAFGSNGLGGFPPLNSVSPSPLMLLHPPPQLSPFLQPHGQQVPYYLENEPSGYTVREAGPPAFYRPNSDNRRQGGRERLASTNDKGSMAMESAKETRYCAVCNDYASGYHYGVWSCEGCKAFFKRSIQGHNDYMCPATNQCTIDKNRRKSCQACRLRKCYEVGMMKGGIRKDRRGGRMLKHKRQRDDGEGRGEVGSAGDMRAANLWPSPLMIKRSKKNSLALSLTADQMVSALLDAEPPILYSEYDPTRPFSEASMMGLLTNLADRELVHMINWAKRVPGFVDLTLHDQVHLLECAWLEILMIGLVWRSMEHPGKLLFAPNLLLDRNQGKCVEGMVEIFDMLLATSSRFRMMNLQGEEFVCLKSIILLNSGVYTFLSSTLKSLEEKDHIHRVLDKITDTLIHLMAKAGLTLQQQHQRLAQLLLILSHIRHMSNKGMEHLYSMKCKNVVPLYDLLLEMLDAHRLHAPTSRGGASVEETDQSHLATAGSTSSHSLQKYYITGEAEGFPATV
Description: Induction of ERalpha degradation in human T47D cells assessed as decrease in ERalpha protein expression incubated for 24 hrs by Western blotting analysis. It counts as cell-based. In short, it runs like this:
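T47D cells were treated with increasing doses for 24 h. Lysates were western blotted with rabbit anti-ERα, and actin served as the loading control. DC50 was read from the dose series.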
In general terms: Immunoblotting shows a protein as a band on a membrane.

Data set [5] in a line: Bioavailability in CD1 mouse at 10 mg/kg, sc administered as single dose […]. In kind it is ADME, organism-based. Particulars: in vivo.
Data set [6] in a line: Drug uptake in CD1 mouse plasma xenografted with human MCF7 cells 10 mg/kg, sc measured after 3 hrs post last dose. Particulars: in vivo.
Data set [7] can be described thus: AUCinfinity in CD1 mouse at 10 mg/kg, sc administered as single dose […]. Details: route subcutaneous, dose 10 mg/kg. In kind it is ADME, organism-based. Particulars: in vivo.
In data set [8] the target is T2, Estrogen receptor (Homo sapiens, UniProt P03372).
T2 sequence (P03372 whole entry): T1 sequence (whole entry)
Briefly: Induction of ERalpha degradation in human MCF7 cells assessed as decrease in ERalpha protein expression incubated for 48 hrs in presence of VHL298 by Western blotting analysis. In kind it is cell-based. Put shortly:
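MCF7 in-cell western for ERα normalized to tubulin after dose titration co-treated with VHL298 at 5 μM, 48 h total treatment before collection.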

Data set [9] deals with T2, Estrogen receptor. Description: Induction of ERalpha degradation in human MCF7 cells assessed as decrease in ERalpha protein expression preincubated for 2 hrs followed by compound washout and measured after 22 hrs by Western blotting analysis. It counts as cell-based. In short, it runs like this: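 MCF7 in-cell western: 2 h compound treatment, washout, cells collected 22 h later, compared with continuous 24 h treatment; ERα normalized to tubulin.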

Data set [10] has as its system MCF7. Briefly: Antiproliferative activity against human MCF7 cells assessed as growth inhibition preincubated with estradiol for 30 mins followed by compound addition and measured after 7 days by CellTiter-Glo assay. In kind it is functional. Particulars: MCF7, 168 h, time 7 day. In short, it runs like this: (§2)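 MCF7 cells seeded in hormone-deprived media for 72 h. All wells except minimum-signal controls received 0.1 nM estradiol for 30 min, then compound in a 10-point dose series. Incubated 7 days at 37 °C, 5% CO2; ATP content read by CellTiter-Glo 2.0. Duplicate runs averaged.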
(In general: In ATP-based viability assays light output follows the ATP content of the culture.)

Data set [11] addresses Estrogen receptor (Homo sapiens, UniProt P03372, D538G). Briefly: Binding affinity to ERalpha D538G mutant (unknown origin) expressed in Escherichia coli preincubated for 15 mins followed by ligand addition and measured after 1 hr by fluorescent polarization assay. In short, it runs like this: (§3)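 ERα LBD (aa 307–554), WT or D538G, S463P, Y537S, with N-terminal Avi-Tev-His tag, expressed in E. coli T7 Express (20 °C, 12 h, IPTG). Purified by Ni-NTA then size exclusion. Compound preincubated with protein 15 min, fluorescent ligand added, 1 h at room temperature. FP read ex 485/em 535 nm; duplicate runs averaged.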

Data set [12] can be described thus: Solubility of compound. It counts as physicochemical.
A short description of data set [13]: Cmax in CD1 mouse at 10 mg/kg, sc administered as single dose […]. Also noted: route subcutaneous, dose 10 mg/kg. Particulars: in vivo. It counts as ADME, organism-based.
Data set [14] in a line: Toxicity in CD1 mouse xenografted with human MCF7 cells assessed as change in body weight at 10 mg/kg, sc administered once daily for 28 days. In kind it is organism-based. Particulars: in vivo, 672 h, time 28 day. In short, it runs like this: as §1
For data set [15], the target named is T2, Estrogen receptor. Description: Induction of ERalpha degradation in human MCF7 cells assessed as decrease in ERalpha protein expression incubated for 48 hrs by Western blot analysis. In kind it is cell-based.
The subject of a further data set is MDA-MB-231. Briefly: Antiproliferative activity against human MDA-MB-231 cells assessed as growth inhibition incubated for 7 days by CellTiter-Glo assay. In kind it is functional. Particulars: MDA-MB-231, 168 h, time 7 day. Put shortly: (§4)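 Breast lines from ATCC, maintained in ATCC-specified media, treated with increasing compound doses in full-serum (complete) media for 7 days. Relative cell number measured by CellTiter-Glo ATP read-out.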

Data set [16] deals with MCF7. Briefly: Antiproliferative activity against human MCF7 cells assessed as growth inhibition preincubated with estradiol for 30 mins followed by compound addition and measured after 72 hrs by CellTiter-Glo assay. In kind it is functional.
In data set [17] the target is Estrogen receptor (Homo sapiens, UniProt P03372, S463P). Description: Binding affinity to ERalpha S463P mutant (unknown origin) expressed in Escherichia coli preincubated for 15 mins followed by ligand addition and measured after 1 hr by fluorescent polarization assay. In short, it runs like this: as §3
The subject of a further data set is T47D. Briefly: Antiproliferative activity against human T47D cells assessed as growth inhibition incubated for 7 days by CellTiter-Glo assay. In kind it is functional. Particulars: 168 h, time 7 day. In short, it runs like this:
as §4

Data set [18] can be described thus: Half life in CD1 mouse at 10 mg/kg, sc administered as single dose […]. In kind it is ADME, organism-based. Particulars: in vivo.
In data set [19] the test system is MCF7. Description: Antiproliferative activity against human MCF7 cells assessed as reduction in cell viability preincubated with estradiol for 30 mins followed by compound addition and measured after 7 days by CellTiter-Glo assay. It counts as functional, cell-based. Put shortly:
as §2

Estrogen receptor (Homo sapiens, UniProt P03372, S463P), sequence (P03372 whole entry S463P): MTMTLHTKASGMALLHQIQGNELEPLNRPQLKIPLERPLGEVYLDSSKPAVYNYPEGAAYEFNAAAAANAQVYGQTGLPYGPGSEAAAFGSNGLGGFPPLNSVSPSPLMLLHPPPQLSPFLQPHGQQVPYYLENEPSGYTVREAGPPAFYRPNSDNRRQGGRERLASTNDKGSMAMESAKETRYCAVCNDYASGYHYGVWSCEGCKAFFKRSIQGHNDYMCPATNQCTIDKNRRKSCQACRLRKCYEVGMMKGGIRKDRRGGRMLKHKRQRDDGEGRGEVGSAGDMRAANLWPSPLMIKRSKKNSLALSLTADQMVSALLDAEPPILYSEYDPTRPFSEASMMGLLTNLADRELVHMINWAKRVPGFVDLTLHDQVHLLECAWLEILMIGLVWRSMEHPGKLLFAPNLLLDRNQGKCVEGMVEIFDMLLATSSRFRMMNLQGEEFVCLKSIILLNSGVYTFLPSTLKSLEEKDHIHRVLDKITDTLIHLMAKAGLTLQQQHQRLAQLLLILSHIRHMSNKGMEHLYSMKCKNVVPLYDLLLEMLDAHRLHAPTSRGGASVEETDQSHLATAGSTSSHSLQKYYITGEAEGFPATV
Estrogen receptor (Homo sapiens, UniProt P03372, D538G), sequence (P03372 whole entry D538G, the tested form may be a part): as the sequence (P03372 whole entry S463P) above, with P463S, D538G counted along it

As a reminder, the clearance is the rate of elimination divided by the concentration. Broadly, the bioavailability is the share of a dose that reaches the circulation, judged against a reference dose that is usually intravenous. High values mean much systemic uptake, low ones little systemic uptake. By AUC(0-inf) is commonly meant total exposure, with the tail of the curve extrapolated. By DC50 is commonly meant the midpoint of the concentration-degradation curve. A word on the GI50: it is the concentration that inhibits growth by half. For orientation: IC50 means the midpoint of a concentration-inhibition curve. One may read the solubility as how much of the substance goes into solution per volume. As usually defined, the Cmax is the maximum level reached in the sampled fluid or tissue. As a reminder, the half-life is the time in which the quantity being followed falls by half. Higher therefore signals slow loss. What is called EC50 is the midpoint of the concentration-response curve. `Cc1ncsc1-c1ccc([C@@H](C)NC(=O)[C@@H]2C[C@@H](O)CN2C(=O)[C@H](NC(=O)COCCOCc2cn(CCOc3ccc(N(Cc4cccc(O)c4Cl)CC4(c5ccccc5F)CCCC4)cc3)nn2)C(C)(C)C)cc1`: the inhibition in vivo at 10 mg/kg with MCF7 [1] was determined as 30.8%. Moreover, the Vd in data set [2] amounted to 4.82 L/kg. The clearance in data set [3] turned out to be 23 mL/min/kg. Also, the Selectivity Index in the data set filed under Homo sapiens turned out to be 8. Moreover, the result in data set [4] was Active. Besides, in data set [5], the bioavailability is more than 100%. The Drug uptake entry in data set [6] is listed as “Active”. In addition, in [7], the AUC(0-inf) was determined as 14.6 µM·h. In addition, the values for the DC50 at Estrogen receptor [8], on Estrogen receptor [9] and at Estrogen receptor [15] were 14 nM, 37 nM and 6 nM, respectively. Also, the GI50 is 30 nM in the data set with MCF7 [10], more than 10000 nM with MDA-MB-231, more than 10000 nM in the data set on MCF7 [16] and 171 nM in the data set on T47D. In addition, the IC50 stood at 517 nM on Estrogen receptor [11] and 203 nM at Estrogen receptor [17]. In addition, the solubility in data set [12] was less than 0.2 µM. In addition, in [13], the Cmax was 2130 nM. In [14], the Activity entry is “Non-Toxic”. This compound also showed a half-life in [18] of 17 h. In addition, the EC50 with MCF7 [19] was 14 nM.
